CHRM5 PAM: CHRM5 positive allosteric modulation. activation, % at 3 µM. P08912. CHO-K1 hM5, Fluo-8 calcium, ACh EC20 PAM; 0% = ACh EC20, 100% = ACh EC100. 0.3% of 360,000 active. AID 624038;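 active = activation above the run cutoff, the mean activation of all test compounds plus 3 SD, cut at about 18% in these data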
Target sequence (P08912 whole entry, looked up): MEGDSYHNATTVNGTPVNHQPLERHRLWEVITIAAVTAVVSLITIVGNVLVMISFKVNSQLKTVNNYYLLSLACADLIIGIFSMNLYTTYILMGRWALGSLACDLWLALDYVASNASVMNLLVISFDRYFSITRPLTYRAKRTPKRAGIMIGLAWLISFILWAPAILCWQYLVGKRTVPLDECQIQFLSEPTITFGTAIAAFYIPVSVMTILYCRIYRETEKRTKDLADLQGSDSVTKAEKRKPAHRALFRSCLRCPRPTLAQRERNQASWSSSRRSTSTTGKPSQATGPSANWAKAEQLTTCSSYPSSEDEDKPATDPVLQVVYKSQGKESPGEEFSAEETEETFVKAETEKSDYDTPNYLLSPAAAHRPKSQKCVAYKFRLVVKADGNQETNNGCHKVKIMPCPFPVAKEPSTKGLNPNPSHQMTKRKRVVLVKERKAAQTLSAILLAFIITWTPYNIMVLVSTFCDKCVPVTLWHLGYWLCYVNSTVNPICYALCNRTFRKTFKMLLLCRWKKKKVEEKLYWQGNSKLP
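Test system: CHO-K1 hM5 cells / Doses: single-point, 3 µM nominal / Times: Post-acetylcholine fluorescence recording 140 s / Technique: Fluo-8 calcium fluorescence / Measure: Max/basal fluorescence ratio as % of EC20–EC100 ACh window / Benchmarks: low control EC20 acetylcholine (0%), high control EC100 acetylcholine (100%) / Replicates: one well per compound, no replicates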
M4 PAM: potentiates acetylcholine response at human M4 receptor; P08173; CHO-K1 hM4/Gqi5, Fluo-8 calcium fluorescence, ACh EC20; 0% = ACh EC20, 100% = maximal ACh; activation, % at 3 µM; 0.4% of 360,000 active; AID 624126;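 active = activation above its plate's cutoff, the mean activation of sample wells plus 3 SD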
M5 ag: agonists of human muscarinic M5 receptor (CHRM5); CHO-K1 hM5 cells, Fluo-8 calcium fluorescence; 0% DMSO wells, 100% maximal acetylcholine response; activation, % at 3 µM; 0.19% of 360,000 active; P08912;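 active = activation above the run's mean over test compounds plus 3 SD, cut at about 23% in these data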;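 note: signal is peak over basal fluorescence ratio across the kinetic read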
M4 antag: antagonists of human muscarinic M4 receptor (CHRM4). P08173. CHO-hM4 cells, ACh EC80, Fluo-8 calcium fluorescence. inhibition, % at 3 µM. 0.73% of 360,000 active;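 active = inhibition above its plate's cutoff, the mean inhibition of sample wells plus 3 SD, cut at about 27% in these data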;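 note: 0% = acetylcholine EC80 with DMSO and 100% = DMSO without agonist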
M4 ag: CHRM4 agonism in calcium assay; AID 624127; P08173; CHO-K1 hM4/Gqi5, Fluo-8 calcium fluorescence; vehicle 0%, full acetylcholine response 100%; 0.14% of 360,000 active; activation, % at 3 µM;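 active = activation above the run mean over all test wells plus 3 SD, cut at about 32% in these data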;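 note: peak over basal fluorescence ratio per well then scaled between controls; 0% = DMSO wells and 100% = acetylcholine at EC100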
CHRM5 antagonist: blocks acetylcholine activation of human M5 receptor; P08912; CHO-hM5 cells, Fluo-8 calcium fluorescence, ACh EC80; inhibition, % at 3 µM; 0.59% of 360,000 active; AID 624040;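 active = inhibition above a per-plate cutoff, the mean of that plate's test compounds plus 3 SD, cut at about 27% in these data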;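 note: 0% = acetylcholine EC80 with DMSO and 100% = DMSO without agonist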
Numbers without * were called inactive. Shown are actives, neighbours in structure and some others; about 1.8% of the full set was active somewhere.

SMILES	CHRM5 PAM	M4 PAM	M5 ag	M4 antag	M4 ag	CHRM5 antagonist
O=C(O)CC1COc2ccccc2N1C(=O)c1ccccc1Cl (configuration not stated)	4	-2	2	-3	0	11
COc1ccc(CCNC(=O)CCN2C(=O)[C@@H]3Cc4ccccc4CN3C2=O)cc1	-12	-7	10	-13	20	-5
Cc1nc(N)c(C#N)c(-c2ccccc2Cl)c1C	0	29*	11	-1	2	-4
CC(C)(C)c1nnc(N/N=C/c2cc(Br)ccc2O)n(N)c1=O	-22	-31	9	34*	29	20
CCOc1ccc(CCN2C(=O)C(=O)N([C@@H](Cc3ccccc3)CN3CCC[C@H]3CN3C(=O)C(=O)NC[C@@H]3Cc3ccccc3)C[C@@H]2Cc2ccc(O)cc2)cc1	6	11	0	-13	0	-5
CCOC(=O)CSc1nc(N)nc(C)c1Cl	-19	-7	-10	7	2	27*
CN(Cc1nccn1C)C(=O)c1ccc(OC2CCN(CCc3ccccc3)CC2)cc1	-11	-13	-9	20	0	28*
Cc1cccc(NC(=O)CN2C(=O)NC3(CCCCCCC3)C2=O)c1C	3	1	3	-6	1	21
COc1ccccc1C(CNC(=O)c1cccc(S(=O)(=O)NCc2ccccc2)c1)N(C)C (configuration not stated)	-33	-6	-11	6	1	39*
COc1ccc(NC(=O)c2sc3nc(C)cc(C)c3c2N)cc1	5	4	0	-5	1	2
COc1ccc(OC)c(C2C=C(C34CC5CC(CC(C5)C3)C4)NC(=S)N2)c1 (configuration not stated)	-11	-17	-3	43*	-1	11
CCOc1ccccc1N(CC(=O)Nc1ccccc1C(=O)N1CCOCC1)S(C)(=O)=O	4	9	-6	-7	1	-2
O=[N+]([O-])c1ccc(COc2cccnc2)cc1	-3	-4	0	-7	2	3
O=C(NC1CC2CCC(C1)N2C(=O)NCc1ccccc1)C1CC1 (configuration not stated)	2	-16	-6	30*	1	-3
COc1ccc2c(C#CCCO)c(-c3ccc(S(C)(=O)=O)cc3)sc2c1	-18	-13	-6	32*	27	18
COc1ccc(-c2cn3cccnc3n2)cc1NC(=O)C1CC1	19*	9	-1	26*	1	-3
CCOC(=O)c1nc(C)nc(Sc2n[nH]c(-c3ccc(C(C)(C)C)cc3)n2)c1C	-16	-15	-4	-6	-2	20
CCCNS(=O)(=O)c1ccc(CCC(=O)Nc2cc(Cl)ccc2Oc2ccccc2)cc1	-19	-20	0	43*	9	29*
Cc1c(CCOC(=O)c2ccc(Cl)cc2Cl)sc[n+]1CC(=O)c1ccccc1	-46	-12	-7	44*	11	45*
Cc1ccc(-c2nc3sc4c(c3c(=O)n2N)CC(C)(C)OC4)cc1	3	6	0	-1	0	-1
COc1cccc(NC(=O)Nc2ccc3nsnc3c2)c1	-16	-12	5	9	21	54*
C=CCOC(=O)C1=C[C@@H](c2coc3ccccc3c2=O)[C@H](CCCO)[C@@H](OCC)O1	-11	5	1	8	-1	17
COc1ccc(OC)c(NC(=O)NNC(=O)COc2ccc(-c3ccccc3)cc2)c1	9	-2	-1	2	1	-19
CCOc1ccc(NC(=O)CCn2c(=S)oc3ccccc32)cc1	9	27*	-1	18	1	20
Cc1ccc(OCCC(=O)OCC(=O)c2c(N)n(CC(C)C)c(=O)n(C)c2=O)cc1	-28	-10	3	0	16	16
SMILES	CHRM5 PAM	M4 PAM	M5 ag	M4 antag	M4 ag	CHRM5 antagonist
COc1ccccc1-c1noc(CCC(=O)Nc2cc(C(F)(F)F)ccc2Cl)n1	19*	24	0	31*	2	2
COc1ccc(N2C(=O)CSC23C(=O)N2CCCc4cccc3c42)cc1 (configuration not stated)	-18	-28	-6	75*	1	52*
O=C(NCCCN1CCOCC1)c1ccc2nc(Cc3ccccc3F)oc2c1	3	1	-3	5	2	-8
CC(=O)OCC(=O)N1N=C(c2ccc3ccccc3c2)CC1c1ccccc1 (configuration not stated)	3	3	2	-5	2	-10
Cc1ccsc1C(=O)NCC(C)(C)N1CCOCC1	22*	5	-8	1	0	-10
Cc1c(Cl)cccc1NC(=O)CCC(=O)NNC(=O)c1ccccc1Cl	5	5	3	-7	1	-8
O=C(O)CCCC(=O)N1CCCC1	21*	13	1	-8	1	-16
COc1cccc(CNc2ccc(F)c([N+](=O)[O-])c2)c1O	-8	-7	1	68*	7	13
CCN1C(=O)[C@@H]2Cc3c([nH]c4ccccc34)C(c3ccc(OC)cc3)N2C1=S (some centres not stated)	-18	-17	-1	34*	18	29*
Cc1cc(C)c2c(=O)n(CC(=O)Nc3ccc(Br)c(C)c3)sc2n1	2	4	1	7	2	6
CC(=O)N/C(=C\c1ccccc1)C(=O)OC(C)C(=O)NCc1ccccc1 (configuration not stated)	6	5	0	-8	2	-16
CC1CCN(CCCCOc2ccc(C(=O)c3ccccc3)cc2)CC1	-12	-17	-11	42*	3	3
O=C(CCC(=O)N1CCOc2ccccc21)NCCc1ccccc1	5	3	0	1	2	-6
COc1cc(/C=C/C(=O)c2ccc3c(c2)OCO3)cc(Cl)c1O	-15	-27	50*	32*	125*	33*
CCCCC1Cc2[nH]c(=S)[nH]c(=O)c2C(c2ccc(F)cc2)O1 (configuration not stated)	4	9	3	-18	1	4
O=C(/C=C/c1ccco1)N(Cc1cccc(Cl)c1)C1CCS(=O)(=O)C1 (configuration not stated)	-20	-20	-5	-8	18	27*

Bioassay records (PubChem BioAssay)
